Values after ≈ are worked out from the molar mass of the structure shown.
Columns and labels:
Cytochrome P450 1B1 [1] = target: T1, Cytochrome P450 1B1 (Homo sapiens, UniProt Q16678); assay: Inhibition of human liver CYP1B1 expressed in HEK293 cells using 7-ethoxyresorufin as substrate preincubated for 30 mins followed by substrate addition measured after 60 mins by fluorescence assay; type: cell-based
T1 sequence (Q16678 whole entry): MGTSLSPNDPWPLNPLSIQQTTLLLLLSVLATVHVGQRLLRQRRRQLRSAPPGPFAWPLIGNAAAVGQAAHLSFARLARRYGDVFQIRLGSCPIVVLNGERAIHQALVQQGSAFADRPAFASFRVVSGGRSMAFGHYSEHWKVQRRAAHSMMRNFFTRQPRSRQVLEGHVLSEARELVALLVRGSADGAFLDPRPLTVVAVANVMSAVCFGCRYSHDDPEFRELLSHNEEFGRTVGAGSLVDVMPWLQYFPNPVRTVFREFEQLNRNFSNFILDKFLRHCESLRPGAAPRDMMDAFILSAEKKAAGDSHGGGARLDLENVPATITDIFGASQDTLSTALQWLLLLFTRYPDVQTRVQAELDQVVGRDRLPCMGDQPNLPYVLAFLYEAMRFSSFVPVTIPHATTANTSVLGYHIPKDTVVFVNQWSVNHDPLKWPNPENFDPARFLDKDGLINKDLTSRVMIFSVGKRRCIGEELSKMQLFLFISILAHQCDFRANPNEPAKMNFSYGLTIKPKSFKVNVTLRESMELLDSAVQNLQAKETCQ
Procedure, shortened: (§1)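 HEK293 cells adapted to suspension were lipid-transfected with pCDM/hCYP1B1, used 24–48 h later and resuspended at 4×10^6/mL. Wells of 100–200×10^3 cells, in triplicate, were preincubated with compound (1 nM–30 µM) for 30 min at 37 °C, 8% CO2. Substrate followed: 7-ER at 5 µM or CEC. Fluorescence was read over 60 min and IC50 obtained by sigmoidal fit.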

[2] = Solubility of the compound in pH 7.4 PBS buffer; type: physicochemical
[3] = Solubility of the compound in pH 6.8 simulated intestinal fluid; type: physicochemical
[4] = Solubility of the compound in pH 1.2 simulated gastric fluid; type: physicochemical
Cytochrome P450 1B1 [5] = target: T1, Cytochrome P450 1B1; assay: Inhibition of human liver CYP1B1 expressed in Saccharomyces cerevisiae YY7 cells using 7-ethoxyresorufin as substrate after 10 mins by fluorescence assay; type: cell-based
Procedure, shortened: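 Live S. cerevisiae YY7 carrying human CYP1B1 was grown in YP-galactose. Cells were harvested 16–20 h after induction, washed in TE (pH 7.4) and diluted 1:10.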

Cytochrome P450 1B1 [6] = target: T1, Cytochrome P450 1B1; assay: Inhibition of human liver CYP1B1 expressed in HEK293 cells using CEC as substrate preincubated for 30 mins followed by substrate addition measured after 60 mins by fluorescence assay; type: cell-based; procedure, shortened: as §1
Cytochrome P450 1B1 [7] = target: T1, Cytochrome P450 1B1; assay: Inhibition of CYP1B1 in human A2780cis cells assessed as potentiation of cisplatin-induced cytotoxicity at 2 times CYP1B1 inhibitory IC50 by MTT assay; type: cell-based
Cytochrome P450 1A2 = target: T2, Cytochrome P450 1A2 (Homo sapiens, UniProt P05177); assay: Inhibition of human liver CYP1A2 expressed in Saccharomyces cerevisiae YY7 microsomal membranes using CEC as substrate after 10 mins by fluorescence assay; type: ADME, Microsomal Membrane
T2 sequence (P05177 whole entry): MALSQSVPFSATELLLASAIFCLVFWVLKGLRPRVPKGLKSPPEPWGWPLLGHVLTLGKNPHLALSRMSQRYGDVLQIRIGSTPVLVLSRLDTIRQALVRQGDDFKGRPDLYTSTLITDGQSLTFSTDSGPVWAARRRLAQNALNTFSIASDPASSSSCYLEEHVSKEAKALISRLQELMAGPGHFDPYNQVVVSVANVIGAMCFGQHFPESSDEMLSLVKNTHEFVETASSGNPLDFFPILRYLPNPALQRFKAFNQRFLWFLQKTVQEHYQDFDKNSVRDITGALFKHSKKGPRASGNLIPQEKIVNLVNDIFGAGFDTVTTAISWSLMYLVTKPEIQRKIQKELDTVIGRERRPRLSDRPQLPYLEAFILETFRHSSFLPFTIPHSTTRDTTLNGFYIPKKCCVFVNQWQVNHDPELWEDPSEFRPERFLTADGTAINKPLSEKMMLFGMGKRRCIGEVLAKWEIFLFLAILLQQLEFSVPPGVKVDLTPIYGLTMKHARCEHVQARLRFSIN
Procedure, shortened: (§2)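 Yeast microsomes (YY7 strain carrying human reductase) held 0.5 pmol CYP with an NADP+/glucose-6-phosphate/G6PDH regenerating system in KPi. Fluorogenic substrate per isoform: 7-ER, CEC, EOMCC or DBF. Six serial 1:20 dilutions were tested, DMSO ≤0.5%. Reactions ran 10 min at 37 °C and were stopped with Tris-acetonitrile. Endpoint fluorescence (530/590 nm for resorufin) was fitted by 4-parameter sigmoid. Triplicate, ≥3 experiments.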

Cytochrome P450 1A1 = target: T3, Cytochrome P450 1A1 (Homo sapiens, UniProt P04798); assay: Inhibition of human liver CYP1A1 expressed in Saccharomyces cerevisiae YY7 microsomal membranes using 7-ethoxyresorufin as substrate after 10 mins by fluorescence assay; type: ADME, Microsomal Membrane; procedure, shortened: as §2
T3 sequence (P04798 whole entry): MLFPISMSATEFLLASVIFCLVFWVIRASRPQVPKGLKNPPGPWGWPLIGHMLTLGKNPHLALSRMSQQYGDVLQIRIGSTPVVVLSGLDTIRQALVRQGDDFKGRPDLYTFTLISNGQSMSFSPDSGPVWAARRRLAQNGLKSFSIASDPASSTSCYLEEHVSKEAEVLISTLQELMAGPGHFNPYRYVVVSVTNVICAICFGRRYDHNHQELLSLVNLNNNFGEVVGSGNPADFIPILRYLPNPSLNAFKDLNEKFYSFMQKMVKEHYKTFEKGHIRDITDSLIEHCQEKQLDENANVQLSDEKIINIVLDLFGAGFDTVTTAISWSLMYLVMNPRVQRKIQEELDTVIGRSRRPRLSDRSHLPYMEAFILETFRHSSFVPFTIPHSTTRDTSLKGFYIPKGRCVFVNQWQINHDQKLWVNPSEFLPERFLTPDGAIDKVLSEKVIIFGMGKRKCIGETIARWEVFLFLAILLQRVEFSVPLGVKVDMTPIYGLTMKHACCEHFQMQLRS

Cytochrome P450 2D6 = Cytochrome P450 2D6 (Homo sapiens, UniProt P10635); assay: Inhibition of human liver CYP2D6 expressed in Saccharomyces cerevisiae YY7 microsomal membranes using EOMCC as substrate after 10 mins by fluorescence assay; type: ADME, Microsomal Membrane; procedure, shortened: as §2
Sequence of Cytochrome P450 2D6 (P10635 whole entry): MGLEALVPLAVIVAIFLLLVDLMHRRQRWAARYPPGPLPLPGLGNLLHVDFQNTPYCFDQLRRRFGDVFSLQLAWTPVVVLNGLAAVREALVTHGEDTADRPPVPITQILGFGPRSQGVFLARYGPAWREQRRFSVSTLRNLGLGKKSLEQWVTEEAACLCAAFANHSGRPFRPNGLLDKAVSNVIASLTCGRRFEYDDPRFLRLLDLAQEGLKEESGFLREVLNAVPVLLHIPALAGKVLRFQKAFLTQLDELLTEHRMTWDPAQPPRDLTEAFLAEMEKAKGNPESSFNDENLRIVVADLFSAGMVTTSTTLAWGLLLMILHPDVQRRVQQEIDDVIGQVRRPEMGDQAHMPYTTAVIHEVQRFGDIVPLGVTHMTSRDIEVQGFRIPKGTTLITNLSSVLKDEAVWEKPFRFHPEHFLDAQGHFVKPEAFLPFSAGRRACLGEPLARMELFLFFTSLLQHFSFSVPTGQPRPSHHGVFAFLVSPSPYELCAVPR

Cytochrome P450 1B1 [8] = target: T1, Cytochrome P450 1B1; assay: Inhibition of human liver CYP1B1 expressed in Saccharomyces cerevisiae YY7 microsomal membranes using 7-ethoxyresorufin as substrate after 10 mins by fluorescence assay; procedure, shortened: as §2
Cytochrome P450 3A4 = Cytochrome P450 3A4 (Homo sapiens, UniProt P08684); assay: Inhibition of human liver CYP3A4 expressed in Saccharomyces cerevisiae YY7 microsomal membranes using DBF as substrate after 10 mins by fluorescence assay; type: ADME, Microsomal Membrane
Sequence of Cytochrome P450 3A4 (P08684 whole entry): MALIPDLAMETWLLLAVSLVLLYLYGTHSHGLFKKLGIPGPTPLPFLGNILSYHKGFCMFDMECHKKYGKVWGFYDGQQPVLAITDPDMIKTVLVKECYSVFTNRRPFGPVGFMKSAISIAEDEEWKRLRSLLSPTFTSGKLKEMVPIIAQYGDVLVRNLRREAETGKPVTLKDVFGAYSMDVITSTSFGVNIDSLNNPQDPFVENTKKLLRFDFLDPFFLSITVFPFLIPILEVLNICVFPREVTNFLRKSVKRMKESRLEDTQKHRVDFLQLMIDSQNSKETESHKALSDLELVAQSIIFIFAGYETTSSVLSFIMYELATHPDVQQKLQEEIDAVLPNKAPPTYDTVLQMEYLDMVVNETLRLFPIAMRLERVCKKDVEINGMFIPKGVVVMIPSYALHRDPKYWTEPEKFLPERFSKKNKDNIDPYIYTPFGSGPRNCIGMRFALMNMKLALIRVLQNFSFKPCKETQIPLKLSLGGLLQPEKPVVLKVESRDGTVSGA

Cytochrome P450 2C19 = Cytochrome P450 2C19 (Homo sapiens, UniProt P33261); assay: Inhibition of human liver CYP2C19 expressed in Saccharomyces cerevisiae YY7 microsomal membranes using DBF as substrate after 10 mins by fluorescence assay; type: ADME, Microsomal Membrane
Sequence of Cytochrome P450 2C19 (P33261 whole entry): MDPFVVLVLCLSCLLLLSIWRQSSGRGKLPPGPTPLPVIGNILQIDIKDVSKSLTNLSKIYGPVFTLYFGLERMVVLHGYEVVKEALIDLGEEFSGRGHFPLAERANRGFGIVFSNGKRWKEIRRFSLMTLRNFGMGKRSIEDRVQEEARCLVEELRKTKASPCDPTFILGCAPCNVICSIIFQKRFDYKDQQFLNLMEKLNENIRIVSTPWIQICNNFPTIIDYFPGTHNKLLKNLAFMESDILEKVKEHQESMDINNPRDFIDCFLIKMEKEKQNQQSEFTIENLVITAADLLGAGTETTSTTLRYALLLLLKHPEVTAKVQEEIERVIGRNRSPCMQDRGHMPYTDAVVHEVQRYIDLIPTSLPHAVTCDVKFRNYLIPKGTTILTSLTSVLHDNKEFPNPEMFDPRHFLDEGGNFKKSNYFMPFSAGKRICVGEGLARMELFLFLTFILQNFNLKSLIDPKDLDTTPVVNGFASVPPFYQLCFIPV

Cytochrome P450 1B1 [9] = target: T1, Cytochrome P450 1B1; assay: Inhibition of human liver CYP1B1 expressed in Saccharomyces cerevisiae YY7 microsomal membranes at 5 to 10 uM using 7-ethoxyresorufin as substrate after 10 mins by fluorescence assay
Procedure, shortened: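 Single-concentration screen on CYP1B1 yeast microsomes at 5 µM (10 µM per methods), with 7-ER under the regenerating-system endpoint format: 10 min at 37 °C. Percentage inhibition versus a DMSO control; each compound tested twice.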

Cytochrome P450 2C9 = Cytochrome P450 2C9 (Homo sapiens, UniProt P11712); assay: Inhibition of human liver CYP2C9 expressed in Saccharomyces cerevisiae YY7 microsomal membranes using DBF as substrate after 10 mins by fluorescence assay; type: ADME, Microsomal Membrane
Sequence of Cytochrome P450 2C9 (P11712 whole entry): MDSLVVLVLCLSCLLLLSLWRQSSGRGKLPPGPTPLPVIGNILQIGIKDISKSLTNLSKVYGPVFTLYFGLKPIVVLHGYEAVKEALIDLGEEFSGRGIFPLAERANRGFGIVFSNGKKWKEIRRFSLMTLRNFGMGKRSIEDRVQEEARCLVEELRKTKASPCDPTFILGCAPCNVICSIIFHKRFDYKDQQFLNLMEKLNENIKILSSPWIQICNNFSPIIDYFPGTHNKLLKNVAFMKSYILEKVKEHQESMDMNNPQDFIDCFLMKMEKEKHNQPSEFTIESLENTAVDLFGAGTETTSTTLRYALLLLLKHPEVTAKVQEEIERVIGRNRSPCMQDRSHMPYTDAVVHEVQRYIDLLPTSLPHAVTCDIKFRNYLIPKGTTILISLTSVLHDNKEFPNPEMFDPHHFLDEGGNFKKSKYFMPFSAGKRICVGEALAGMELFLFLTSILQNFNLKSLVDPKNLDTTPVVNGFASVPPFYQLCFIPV

CYP1B1 = target: T4, CYP1B1 (Homo sapiens, UniProt Q16678); assay: Inhibition of human liver CYP1B1 expressed in Saccharomyces cerevisiae YY7 microsomal membranes at 1 uM using 7-ethoxyresorufin as substrate after 10 mins by fluorescence assay relative to control; details: probe 7-ethoxyresorufin
T4 sequence (Q16678 whole entry): T1 sequence (Q16678 whole entry)

Row | SMILES | IC50 (Cytochrome P450 1B1 [1]) | solubility [2] | solubility [3] | solubility [4] | IC50 (Cytochrome P450 1B1 [5]) | IC50 (Cytochrome P450 1B1 [6]) | inhibition (INH) (Cytochrome P450 1B1 [7]) | IC50 (Cytochrome P450 1A2) | IC50 (Cytochrome P450 1A1) | IC50 (Cytochrome P450 2D6) | IC50 (Cytochrome P450 1B1 [8]) | IC50 (Cytochrome P450 3A4) | IC50 (Cytochrome P450 2C19) | inhibition (INH) (Cytochrome P450 1B1 [9]) | IC50 (Cytochrome P450 2C9) | inhibition at 10 min, 1 µM (CYP1B1)
1 | O=C(/C=C/c1ccc2ccccc2c1)c1cccnc1 | 53 nM | 14.5 µg/mL (≈ 56 µM) | 0.45 µg/mL (≈ 1.74 µM) | 68.6 µg/mL (≈ 264 µM) | 64 nM | 4 nM | Not Active | 1200 nM | 742 nM | 10000 nM | 10 nM | 18000 nM | > 20000 nM | Active | > 20000 nM | 
2 | COc1ccc2cc(C(=O)/C=C/c3cccnc3)ccc2c1 | 8 nM | 20.1 µg/mL (≈ 69.4 µM) | 0.27 µg/mL (≈ 0.933 µM) | 538 µg/mL (≈ 1860 µM) | 65 nM | 4 nM | Not Active | 1200 nM | 795 nM | 5000 nM | 9 nM |  | > 20000 nM | Active | > 20000 nM | 
3 | O=c1cc(-c2ccccc2)oc2c1ccc1ccccc12 [ALPHA-NAPHTHOFLAVONE] |  | 6.85 µg/mL (≈ 25.2 µM) | 0.58 µg/mL (≈ 2.13 µM) | 6.45 µg/mL (≈ 23.7 µM) |  |  |  |  |  |  |  |  |  | Active |  | > 80%
